Data: publication PMC5532717 (ACS Central Science, 2017)

Tests used:
GANAB = biological target: T1, GANAB (Mus musculus, UniProt Q8BHN3); assay: Competitive ABPP against probe 13 in mouse gastrointestinal lysate; type: biochemical; conditions: mouse intestine lysate, 1 h at 37 °C
T1 sequence (Q8BHN3 33-944): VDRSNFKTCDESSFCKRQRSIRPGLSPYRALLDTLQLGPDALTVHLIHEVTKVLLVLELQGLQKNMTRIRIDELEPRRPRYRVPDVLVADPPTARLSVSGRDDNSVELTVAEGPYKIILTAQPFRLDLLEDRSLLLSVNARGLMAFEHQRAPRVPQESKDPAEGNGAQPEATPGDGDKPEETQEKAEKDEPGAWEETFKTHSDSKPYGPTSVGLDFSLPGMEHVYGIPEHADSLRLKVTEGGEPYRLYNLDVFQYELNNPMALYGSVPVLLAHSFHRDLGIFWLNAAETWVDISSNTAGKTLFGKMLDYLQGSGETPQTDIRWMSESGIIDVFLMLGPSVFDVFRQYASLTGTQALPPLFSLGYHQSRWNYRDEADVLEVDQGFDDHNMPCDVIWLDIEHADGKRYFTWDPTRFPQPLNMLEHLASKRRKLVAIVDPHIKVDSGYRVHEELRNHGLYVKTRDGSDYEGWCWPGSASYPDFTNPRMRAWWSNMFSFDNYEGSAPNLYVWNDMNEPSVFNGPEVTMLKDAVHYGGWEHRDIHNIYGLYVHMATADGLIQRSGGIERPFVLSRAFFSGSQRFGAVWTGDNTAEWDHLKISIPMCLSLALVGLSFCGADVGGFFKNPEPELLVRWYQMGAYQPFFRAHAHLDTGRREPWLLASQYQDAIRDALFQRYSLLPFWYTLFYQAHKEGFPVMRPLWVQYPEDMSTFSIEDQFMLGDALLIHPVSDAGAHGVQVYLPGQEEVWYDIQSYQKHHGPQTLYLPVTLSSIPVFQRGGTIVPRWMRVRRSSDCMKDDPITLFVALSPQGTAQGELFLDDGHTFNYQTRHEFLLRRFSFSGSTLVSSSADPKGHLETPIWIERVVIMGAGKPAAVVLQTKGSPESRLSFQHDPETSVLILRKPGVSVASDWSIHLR
T1 sequence (O08795 15-521 partner): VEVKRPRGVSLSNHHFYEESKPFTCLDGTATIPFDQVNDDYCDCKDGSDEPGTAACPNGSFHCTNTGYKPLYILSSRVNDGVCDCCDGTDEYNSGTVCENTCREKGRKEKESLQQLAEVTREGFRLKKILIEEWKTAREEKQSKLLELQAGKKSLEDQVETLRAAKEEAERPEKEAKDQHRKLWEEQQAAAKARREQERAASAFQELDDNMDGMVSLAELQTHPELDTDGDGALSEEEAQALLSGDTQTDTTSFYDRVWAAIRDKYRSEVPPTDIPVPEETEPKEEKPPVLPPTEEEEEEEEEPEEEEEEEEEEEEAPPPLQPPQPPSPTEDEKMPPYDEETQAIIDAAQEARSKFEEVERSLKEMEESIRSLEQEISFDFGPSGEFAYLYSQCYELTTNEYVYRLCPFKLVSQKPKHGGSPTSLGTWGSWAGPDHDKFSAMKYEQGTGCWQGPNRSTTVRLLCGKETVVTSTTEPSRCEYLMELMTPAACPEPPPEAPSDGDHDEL
Procedure, shortened: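 Mixed mouse duodenum, jejunum and ileum homogenates were made in 25 mM potassium phosphate pH 6.5 with protease inhibitors (40 μg protein). Held 5 min on ice in McIlvaine buffer pH 4 or 7. Incubated 1 h at 37 °C with test compound (final 150 to 0.005 μM, plus 0), then probe 13 for 30 min at 37 °C. Boiled in Laemmli buffer, 10% SDS–PAGE, Cy5 fluorescence scan.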

GAA = GAA (Homo sapiens, UniProt P10253); assay: Competitive ABPP against probe 13 in fibroblast lysates, pH 4; type: biochemical; conditions: pH 4, preincubation 15, 30 or 60 min
Procedure, shortened: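 Human normal dermal fibroblast homogenate (17.6 μg total protein) in 150 mM McIlvaine buffer for 5 min on ice, at pH 4 for GAA and pH 7 for GANAB. Exposed to test compound for 15, 30 or 60 min at 37 °C, then labeled with Cy5 aziridine probe 13 for 30 min at 37 °C. Denatured at 98 °C, 10% SDS–PAGE, Cy5 in-gel fluorescence scan.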

inhibition of probe 13 labeling of GANAB (GANAB): inhibited
inhibition of probe 13 labeling of GAA (GAA): time dependent inhibition
SMILES: O=S1(=O)O[C@@H]2[C@H](O)[C@@H](O)[C@H](O)[C@@H](CO)[C@@H]2O1 [Compound 5, 1,6-epi-cyclophellitol cyclosulfate]
